Test results: PubChem BioAssay
The source made the active and inactive calls.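 How the source made its calls, unless noted: active means viability at or below 30% in both replicate assays; inconclusive means viability at or below 30% in just one of the two assays; inactive means the rest.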

Columns and labels:
[1] = Her2 expression decrease, cell viability multiplex – SKBR3 breast tumor cells, AlphaScreen, ATP viability, primary screen (AID 461;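 active means Her2 level under about 52% in both replicate screens, with viability over 70% of control, limit read from the data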;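 on Her2 level: lower value means less Her2 protein in the cells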;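 on viability: percent of carrier control wells set as 100% viability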); conditions: SKBR3 Her2 protein level, 18-24 h, measured here: SKBR3 viability, ATP luminescence, at 10 µM
[2] = target: Receptor tyrosine-protein kinase erbB-2 (Homo sapiens) (UniProt P04626); assay: as above; conditions: 18-24 h, at 10 µM, stronger effect = lower value
[3] = reduced viability of SK-BR-3 breast cancer cells – cell-based, 24 h, human, pilot screen (AID 572;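 active means viability at or below 10% of carrier control in both of two separate runs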;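 further: compound exposure lasted between 18 and 24 h rather than exactly 24 h; 100% = carrier-treated control wells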); conditions: SK-BR-3 viability, CellTiter-Glo luminescence, at 10 µM, stronger effect = lower value
[4] = HUVEC growth inhibition – cell-based, human, primary screen (AID 575); conditions: HUVEC proliferation, CellTiter-Glo luminescence, 72 h; at 10 µM; stronger effect = lower value;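 further: 100% = median of untreated cell wells with 0.1% DMSO on each plate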
Summary of the method: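 Material: primary human umbilical vein endothelial cells / Schedule: 72 h exposure, 37 °C, 5% CO2, 30 min RT equilibration / Signal: ATP-based CellTiter-Glo luminescent read / Read-out basis: percent of median DMSO-control luminescence / Control set: 32 DMSO-only cell-control wells (high), 32 MePR drug-control wells (low) per plate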

[5] = H69AR cell proliferation blockers – human, duplicate replicates, primary screen (AID 580;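 active means viability at or under a set limit in both replicates, limit being median viability minus 3 SD, cut at about 48% in these data, passing the limit was not always enough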;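 further: 100% = mean luminescence of untreated wells and 0% = no signal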); conditions: H69AR lung tumor cells viability, ATP luminescence, 72 h; at 10 µM; stronger effect = lower value
[6] = MRP1 drug-resistance reversers in H69AR cells – cell-based, doxorubicin co-treatment, pilot screen (AID 601;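 active means viability loss from added drug above about 55%, and viability with drug at most 40%, in both replicates, limit read from the data, passing the limit was not always enough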); conditions: CellTiter-Glo, 72 h, at 10 µM; for differential viability (reversal): stronger effect = higher value
[7] = yeast transport mutant growth inhibition pilot in 384-well plates, post-Golgi transport modulator project (AID 636; in the data active means inhibition above about 31%); conditions: absorbance 615 nm, about 18 h, stronger effect = higher value
[8] = growth suppression of yeast trafficking mutant, preliminary HTS, modulators of trafficking downstream of Golgi apparatus project, 1536-format plate, OD 615 nm (AID 637; in the data active means inhibition above about 30%); conditions: yeast transport mutant growth, absorbance 615 nm, 18 h; stronger effect = higher value
[9] = H69AR cells + 2 uM doxorubicin, measured here: viability with 2 uM doxorubicin, stronger effect = lower value
[10] = H69AR cells, compound alone cytotoxicity

Sequence of Receptor tyrosine-protein kinase erbB-2 (Homo sapiens) (P04626 whole entry, looked up): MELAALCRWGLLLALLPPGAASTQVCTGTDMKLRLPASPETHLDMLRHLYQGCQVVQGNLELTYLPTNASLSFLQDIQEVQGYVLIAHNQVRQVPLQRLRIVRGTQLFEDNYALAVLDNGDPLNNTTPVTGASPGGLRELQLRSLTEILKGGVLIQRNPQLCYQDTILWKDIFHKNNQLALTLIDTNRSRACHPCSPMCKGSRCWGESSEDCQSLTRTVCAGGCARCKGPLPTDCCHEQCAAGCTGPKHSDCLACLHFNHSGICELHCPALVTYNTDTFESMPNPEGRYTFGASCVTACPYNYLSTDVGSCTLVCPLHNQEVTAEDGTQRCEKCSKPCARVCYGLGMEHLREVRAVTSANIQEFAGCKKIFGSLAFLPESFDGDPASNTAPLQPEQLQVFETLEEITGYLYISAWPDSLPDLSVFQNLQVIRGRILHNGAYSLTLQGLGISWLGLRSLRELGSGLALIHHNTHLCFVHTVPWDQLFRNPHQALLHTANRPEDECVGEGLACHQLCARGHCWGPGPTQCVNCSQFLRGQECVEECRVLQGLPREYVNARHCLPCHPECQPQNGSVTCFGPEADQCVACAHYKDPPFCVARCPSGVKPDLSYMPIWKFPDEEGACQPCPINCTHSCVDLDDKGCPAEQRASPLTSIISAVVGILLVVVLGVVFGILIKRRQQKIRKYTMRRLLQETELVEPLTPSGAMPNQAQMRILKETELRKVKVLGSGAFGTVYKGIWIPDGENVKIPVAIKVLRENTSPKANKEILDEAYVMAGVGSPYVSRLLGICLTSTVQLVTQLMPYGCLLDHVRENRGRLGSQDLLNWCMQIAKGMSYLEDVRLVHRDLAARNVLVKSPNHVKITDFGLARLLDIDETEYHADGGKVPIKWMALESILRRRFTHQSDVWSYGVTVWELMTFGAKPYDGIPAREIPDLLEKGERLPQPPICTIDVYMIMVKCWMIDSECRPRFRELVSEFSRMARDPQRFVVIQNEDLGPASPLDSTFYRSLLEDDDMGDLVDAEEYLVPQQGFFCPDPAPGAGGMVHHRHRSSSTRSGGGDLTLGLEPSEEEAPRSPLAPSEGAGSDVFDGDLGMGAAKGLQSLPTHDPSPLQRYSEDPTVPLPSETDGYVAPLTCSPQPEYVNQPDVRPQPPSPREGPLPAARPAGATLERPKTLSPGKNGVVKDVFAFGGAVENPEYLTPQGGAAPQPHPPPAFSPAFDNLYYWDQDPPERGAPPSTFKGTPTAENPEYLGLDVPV

Row | SMILES | viability [1] [%] | Her2 level [2] | viability [3] | viability [4] | viability [5] | differential viability (reversal) ([6]; H69AR cells + 2 uM doxorubicin) | viability [6, 9] [%] | viability [6, 10] [%] | inhibition [7] | inhibition [8]
1 | Cc1cc(C(=O)NCCN2CCN(c3cccc(Cl)c3)CC2)n(-c2ccccc2)n1 | 98 | 91.5% (inactive) | 98% (inactive) | 42.3% (inactive) | 23.7% (active) | -24.5% (inactive) | 48.2 | 23.7 | -4.8% (inactive) | -1.48% (inactive)
2 | Cn1cnnc1SCC(=O)NCc1cccc(C(F)(F)F)c1 | 88 | 97.5% (inactive) | 88% (inactive) | 102% (inactive) | 94.3% (inactive) | 0.52% (inactive) | 93.8 | 94.3 | -5.53% (inactive) | -1.43% (inactive)
3 | Cc1ccc(C(=O)NC2CC3CCCC(C2)N3C(=O)NC2CCCCC2)cc1 (stereo not given) | 92 | 109% (inactive) | 92% (inactive) | 111% (inactive) | 98.5% (inactive) | 7.93% (inactive) | 90.6 | 98.5 | -5.73% (inactive) | -2.1% (inactive)
4 | O=C(O)c1[nH]c2ccc(Cl)cc2c1CC(=O)N1CCN(C(=O)c2ccco2)CC1 | 83.5 | 112% (inactive) | 83.5% (inactive) | 108% (inactive) | 95.8% (inactive) | 5.25% (inactive) | 90.5 | 95.8 | -4.34% (inactive) | -9.83% (inactive)
5 | COc1cccc(NC(=O)COC(=O)c2ccco2)c1 | 112 | 94% (inactive) | 112% (inactive) | 97.6% (inactive) | 83.8% (inactive) | 2.71% (inactive) | 81.1 | 83.8 | -6.8% (inactive) | -1.27% (inactive)
6 | CC(NC(=O)Cc1cccs1)c1ccc2c(c1)OCO2 (stereo not given) | 125 | 81.5% (inactive) | 125% (inactive) | 108% (inactive) | 99.9% (inactive) | 13.7% (inactive) | 86.2 | 99.9 | -4.67% (inactive) | -0.66% (inactive)
7 | Cc1cc2c(=O)n(CC(=O)N3CCN(c4ccccc4)CC3)cnc2s1 | 92 | 78% (inactive) | 92% (inactive) | 100% (inactive) | 96.5% (inactive) | 8.25% (inactive) | 88.2 | 96.5 | -2.11% (inactive) | 0.18% (inactive)
8 | COc1ccc(C(=O)N2CCN(C3CCC(c4ccccc4)CC3)CC2)cc1OC (stereo not given) | 108 | 93% (inactive) | 108% (inactive) | 95.2% (inactive) | 83% (inactive) | -2.52% (inactive) | 85.6 | 83 | -4.16% (inactive) | -3.67% (inactive)
9 | O=C(Cn1nnc(-c2ccc(CN3CCOCC3)cc2)n1)NC1CCCCC1 | 108 | 104% (inactive) | 108% (inactive) | 106% (inactive) | 101% (inactive) | 4.09% (inactive) | 97.1 | 101 | -5.73% (inactive) | 3.28% (inactive)
10 | CC(=O)c1cccc(NC(=O)c2ccc(NS(C)(=O)=O)cc2)c1 | 118 | 80.5% (inactive) | 118% (inactive) | 97.7% (inactive) | 83.6% (inactive) | -1.39% (inactive) | 85 | 83.6 | -3.95% (inactive) | 1.75% (inactive)
11 | Cn1c(=O)c2c(nc(SCCCC#N)n2Cc2ccccc2F)n(C)c1=O | 79.5 | 84.5% (inactive) | 79.5% (inactive) | 95.8% (inactive) | 71.2% (inactive) | -4.56% (inactive) | 75.8 | 71.2 | -3.47% (inactive) | -3.67% (inactive)
12 | CC(C)(C)C1CCc2[nH]nc(C(=O)O)c2C1 (stereo not given) | 104 | 86.5% (inactive) | 104% (inactive) | 92.3% (inactive) | 98% (inactive) | 3% (inactive) | 95 | 98 | -2.43% (inactive) | 1.11% (inactive)
13 | CCN(CCCNC(=O)c1cn(CC)c2ccc(S(=O)(=O)N(C)C)cc2c1=O)c1cccc(C)c1 | 98 | 74.5% (inactive) | 98% (inactive) | 61.6% (inactive) | 80% (inactive) | 60.4% (active) | 19.6 | 80 | -2.8% (inactive) | 4.26% (inactive)
14 | Cc1cc(C)n2nc3nc(N4CCCCC4)nc(-c4ccco4)c3c2n1 | 81.5 | 81% (inactive) | 81.5% (inactive) | 79.5% (inactive) | 80.2% (inactive) | -2.63% (inactive) | 82.8 | 80.2 | -4.53% (inactive) | -5.16% (inactive)
15 | CC1=C(c2ccc(Cl)cc2)[N+](=O)C(C)(C)N1[O-] | 99.5 | 95.5% (inactive) | 99.5% (inactive) | 110% (inactive) | 89.6% (inactive) | -4.19% (inactive) | 93.8 | 89.6 | -4.52% (inactive) | -10.2% (inactive)
16 | CN(C)c1nc(Oc2ccc(=O)n(C)n2)nc(N2CCOCC2)n1 | 94 | 98.5% (inactive) | 94% (inactive) | 95.7% (inactive) | 92.9% (inactive) | 1.74% (inactive) | 91.2 | 92.9 | -4.93% (inactive) | 1.64% (inactive)

Row | SMILES | viability [1] [%] | Her2 level [2] | viability [3] | viability [4] | viability [5] | differential viability (reversal) ([6]; H69AR cells + 2 uM doxorubicin) | viability [6, 9] [%] | viability [6, 10] [%] | inhibition [7] | inhibition [8]
17 | COC(C)(C)c1cc(C(C)(C)C)nc(N)n1 | 107 | 109% (inactive) | 107% (inactive) | 86.2% (inactive) | 89.9% (inactive) | -1.34% (inactive) | 91.2 | 89.9 | -2.08% (inactive) | -4.75% (inactive)
18 | CCc1nc2c(cnn2-c2ccc(Cl)cc2)c(=O)n1-c1ccc2c(c1)OCCO2 | 90 | 86.5% (inactive) | 90% (inactive) | 83.3% (inactive) | 83.6% (inactive) | -4.38% (inactive) | 88 | 83.6 | 0.79% (inactive) | -5.97% (inactive)
19 | Cn1nnnc1SCC(=O)NC1CCCCC1 | 77.5 | 77% (inactive) | 77.5% (inactive) | 108% (inactive) | 96.1% (inactive) | -1.11% (inactive) | 97.2 | 96.1 | -5.95% (inactive) | -2.62% (inactive)
20 | CC1CCC(C(=O)NC(C(=O)NCCN2CCC(C)CC2)C(C)C)CC1 (stereo not given) | 126 | 107% (inactive) | 126% (inactive) | 87.6% (inactive) | 81.3% (inactive) | -6.62% (inactive) | 87.9 | 81.3 | -1.04% (inactive) | 13.9% (inactive)
21 | Cc1ccc(-n2ncc3c(Nc4c(C)n(C)n(-c5ccccc5)c4=O)ncnc32)c(C)c1 | 99 | 94.5% (inactive) | 99% (inactive) | 96.2% (inactive) | 92.3% (inactive) | 9.15% (inactive) | 83.2 | 92.3 | -4.8% (inactive) | 1.45% (inactive)
22 | Cc1cc(C)c(Cn2c(=O)n(CCCC(=O)NCc3ccco3)c(=O)c3ccccc32)c(C)c1 | 99 | 97.5% (inactive) | 99% (inactive) | 89.4% (inactive) | 94.9% (inactive) | 11.4% (inactive) | 83.5 | 94.9 | -1.45% (inactive) | 9.18% (inactive)
23 | CCC(=O)N1C(=O)CCN(C(C)=O)c2ccccc21 | 86.5 | 106% (inactive) | 86.5% (inactive) | 100% (inactive) | 103% (inactive) | -1.28% (inactive) | 104 | 103 | -4.67% (inactive) | 0.32% (inactive)
24 | CCOC(=O)N1CCC(NC(=O)CCN2C(=O)COc3ccccc32)CC1 | 100 | 106% (inactive) | 100% (inactive) | 100% (inactive) | 84.1% (inactive) | 6.63% (inactive) | 77.5 | 84.1 | 0% (inactive) | -6.17% (inactive)
25 | COC(=O)c1onc(C(=O)c2ccccc2)c1C(=O)OC | 104 | 89.5% (inactive) | 104% (inactive) | 98.8% (inactive) | 97.1% (inactive) | 12.7% (inactive) | 84.4 | 97.1 | -4.34% (inactive) | 3.71% (inactive)
26 | O=C(COC(=O)C1CCN(S(=O)(=O)c2cccs2)CC1)c1cc2ccccc2o1 | 104 | 83% (inactive) | 104% (inactive) | 91.9% (inactive) | 96.2% (inactive) | 2.38% (inactive) | 93.8 | 96.2 | -2.19% (inactive) | -0.63% (inactive)
27 | O=C1NC(c2ccco2)Nc2ccccc21 (stereo not given) | 82.5 | 85.5% (inactive) | 82.5% (inactive) | 107% (inactive) | 97.8% (inactive) | 7.01% (inactive) | 90.8 | 97.8 | 0.55% (inactive) | -6.98% (inactive)
28 | COc1ccc(OC)c(S(=O)(=O)N2c3ccccc3CC2C)c1 (stereo not given) | 82.5 | 109% (inactive) | 82.5% (inactive) | 77.6% (inactive) | 89.4% (inactive) | -11.7% (inactive) | 101 | 89.4 | -4.86% (inactive) | -3.93% (inactive)
29 | Cc1nc2c(=O)oc3ccccc3c2n1-c1ccccc1 | 117 | 100% (inactive) | 117% (inactive) | 107% (inactive) | 98.4% (inactive) | 13.4% (inactive) | 85.1 | 98.4 | -6.93% (inactive) | 2.74% (inactive)
30 | CCCc1nnc(SCC(=O)N2CCOCC2)n1Cc1ccco1 | 126 | 87.5% (inactive) | 126% (inactive) | 109% (inactive) | 96.9% (inactive) | 15.3% (inactive) | 81.6 | 96.9 | -4.67% (inactive) | -6.39% (inactive)
31 | O=C(CSc1nc2ncccc2[nH]1)Nc1ccc2c(c1)OCCO2 | 108 | 118% (inactive) | 108% (inactive) | 85.6% (inactive) | 82% (inactive) | -0.395% (inactive) | 82.4 | 82 | -2.86% (inactive) | -0.82% (inactive)
32 | Cc1nnc(SCc2cc(=O)[nH]c(N3CCCCC3)n2)s1 | 94 | 86.5% (inactive) | 94% (inactive) | 107% (inactive) | 94.1% (inactive) | 2.25% (inactive) | 91.9 | 94.1 | -7.3% (inactive) | -2.86% (inactive)
